Data reported in ChEMBL document CHEMBL1817619, “Synthesis and antimicrobial activity of (E) stilbene derivatives” (Bioorg Med Chem, 2011).
Active and inactive are the calls of the source. No cut-off for these calls is given here.

Legend:
NIH3T3 = experiment: Cytotoxicity against mouse NIH/3T3 cells after 96 hrs by sulforhodamine-B colorimetric assay; format: cell-based; details: NIH3T3, 96 h
Method in brief: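 Exponentially growing mouse embryonic fibroblasts were seeded and treated 24 h later with serial dilutions for 96 h; DMSO or DMF stayed at or below 0.5%. Cells were fixed with 10% TCA at 4 °C, stained with 0.4% SRB for about 20 min, washed with 1% acetic acid, solubilised in Tris base, and read at 570 nm. Survival is relative to untreated controls. IC50 was obtained by linear interpolation across the 50% line; three independent experiments.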

[1] = tested on: Enterobacter cloacae subsp. dissolvens; experiment: Antibacterial activity against Enterobacter dissolvens ATCC 222 at 10 mg/ml after 24 to 72 hrs by agar diffusion method; format: functional, organism-based
Method in brief: (§1)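 Bacterial plates: nutrient broth (8 g/l) with 1.5% agar, seeded at 45 °C with spores or vegetative cells to 10^6 cfu/ml. Compounds were dissolved in methanol at 10 mg/ml and applied to 6 mm paper discs, which were dried and laid on the plates. Inhibition zone diameter (mm) and type (complete or incomplete) were scored after 24–72 h.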

Micrococcus luteus = experiment: Antibacterial activity against Micrococcus luteus ATCC 381 at 10 mg/ml after 24 to 72 hrs by agar diffusion method; format: functional, organism-based; method in brief: as §1
Bacillus subtilis = experiment: Antibacterial activity against Bacillus subtilis ATTC 6633 at 10 mg/ml after 24 to 72 hrs by agar diffusion method; format: functional, organism-based; method in brief: as §1
Brevibacillus brevis = experiment: Antibacterial activity against Bacillus brevis ATTC 9999 at 10 mg/ml after 24 to 72 hrs by agar diffusion method; format: functional, organism-based; method in brief: as §1
Botrytis cinerea = experiment: Antifungal activity against Botrytis cinerea FSU 883 at 10 mg/ml after 24 to 72 hrs by agar diffusion method; format: functional, organism-based
Method in brief: (§2)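 Fungal plates: malt extract/yeast extract (HA) medium with 1.5% agar, seeded at 45 °C with spores or yeast cells to 10^5 cfu/ml. Compounds in methanol at 10 mg/ml were loaded onto 6 mm paper discs and dried before placement. Inhibition zone diameter (mm) and complete or incomplete inhibition were recorded after 24–72 h.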

Eremothecium coryli = experiment: Antifungal activity against Nematospora coryli ATCC 10647 at 10 mg/ml after 24 to 72 hrs by agar diffusion method; format: functional, organism-based; method in brief: as §2
[2] = tested on: Colletotrichum graminicola; experiment: Antifungal activity against Colletotrichum graminicola M2 at 10 mg/ml after 24 to 72 hrs by agar diffusion method; format: functional, organism-based; method in brief: as §2
Rhizomucor miehei = experiment: Antifungal activity against Mucor miehei FSU 769 at 10 mg/ml after 24 to 72 hrs by agar diffusion method; format: functional, organism-based; method in brief: as §2
Penicillium chrysogenum = experiment: Antifungal activity against Penicillium notatum FSU 2721 at 10 mg/ml after 24 to 72 hrs by agar diffusion method; format: functional, organism-based; method in brief: as §2

| SMILES | IC50 (NIH3T3) [µM] | Activity [1] | Activity (Micrococcus luteus) | Activity (Bacillus subtilis) | Activity (Brevibacillus brevis) | Activity (Botrytis cinerea) | Activity (Eremothecium coryli) | Activity [2] | Activity (Rhizomucor miehei) | Activity (Penicillium chrysogenum) |
| --- | --- | --- | --- | --- | --- | --- | --- | --- | --- | --- |
| COc1ccc(/C=C/c2cc(O)ccc2O)cc1O | > 30 | inactive | – | – | – | – | – | – | – | – |
| Oc1cccc(/C=C/c2cc(O)c(F)c(O)c2)c1 | > 30 | inactive | Active | Active | Active | – | – | – | – | – |
| COc1ccc(/C=C/c2ccc(OC)c(O)c2)c(OC)c1 | 2.1 | – | – | – | – | – | – | – | – | – |
| Oc1ccc(/C=C/c2cc(O)c(F)c(O)c2)cc1 | > 30 | inactive | – | – | Active | inactive | – | – | – | – |
| Oc1ccc(/C=C/c2cc(F)c(F)c(F)c2)cc1 | 6.9 | inactive | – | – | Active | inactive | Active | – | – | – |
| Oc1ccc(O)c(/C=C/c2ccc(O)c(O)c2)c1 | > 30 | inactive | – | – | – | – | – | – | – | – |
| COc1cc(/C=C/c2ccc(O)cc2)cc(OC)c1 [PTEROSTILBENE] | 12.2 | inactive | – | – | Active | inactive | – | – | – | – |
| COc1cc(/C=C/c2ccccc2O)cc(OC)c1F | 14.8 | inactive | Active | Active | Active | – | – | – | – | – |
| COc1ccc(/C=C/c2ccc(O)cc2)c(OC)c1 | 8.2 | inactive | – | – | Active | inactive | – | – | – | – |
| CN(C)[C@@H]1C(O)=C(C(N)=O)C(=O)[C@@]2(O)C(O)=C3C(=O)c4c(O)cccc4[C@@](C)(O)[C@H]3C[C@@H]12 | – | – | – | – | Active | – | – | – | – | – |
| COc1ccc(OC)c(/C=C/c2ccc(O)cc2)c1 | 7.4 | inactive | – | – | Active | inactive | – | – | – | – |
| Oc1ccc(O)c(/C=C/c2ccccc2O)c1 | 12.4 | inactive | Active | Active | Active | – | – | – | – | – |
| COc1cc(/C=C/c2cccc(O)c2)cc(OC)c1F | 11.8 | inactive | Active | Active | Active | – | – | – | – | – |
| COc1ccc(/C=C/c2cccc(O)c2)c(OC)c1 | 19.6 | inactive | Active | Active | Active | – | – | – | – | – |
| Oc1ccccc1/C=C/c1cc(F)c(F)c(F)c1 | > 30 | inactive | Active | Active | Active | Active | Active | Active | Active | Active |
| Oc1cccc(/C=C/c2cc(O)ccc2O)c1 | 10.5 | inactive | Active | Active | Active | – | – | – | – | – |
| Oc1ccc(/C=C/c2cc(O)cc(O)c2)cc1 [RESVERATROL] | > 30 | inactive | Active | – | inactive | inactive | – | – | – | – |
| Oc1cccc(/C=C/c2cc(F)c(F)c(F)c2)c1 | > 30 | inactive | Active | Active | Active | – | – | – | Active | – |
| COc1ccc(/C=C/c2ccccc2O)c(OC)c1 | > 30 | inactive | Active | Active | Active | – | – | – | – | – |
| COc1cc(/C=C/c2ccc(O)cc2)cc(OC)c1F | 11.5 | inactive | – | – | Active | inactive | – | – | – | – |
| COc1ccc(OC)c(/C=C/c2cccc(O)c2)c1 | 25.8 | inactive | Active | Active | Active | – | – | – | – | – |
| COc1cc(F)c(/C=C/c2cc(O)ccc2O)cc1O | 21.1 | inactive | Active | Active | Active | – | – | – | – | – |
| COc1cc(/C=C/c2ccc(OC)c(O)c2)cc(OC)c1 | 0.2 | – | – | – | – | – | – | – | – | – |
| Oc1ccc(/C=C/c2cc(O)ccc2O)cc1 | 9.6 | inactive | – | – | Active | inactive | – | – | – | – |
| Oc1cccc(/C=C/c2cc(O)cc(O)c2)c1 | > 30 | inactive | Active | Active | Active | – | – | – | – | – |
| COc1cc(/C=C/c2cccc(O)c2)cc(OC)c1 | > 30 | inactive | Active | Active | Active | – | – | – | – | – |
